Source: ChEMBL document CHEMBL4270646, “Novel antimalarial chloroquine- and primaquine-quinoxaline 1,4-di-N-oxide hybrids: Design, synthesis, Plasmodium life cycle stage profile, and preliminary toxicity studies” (Eur J Med Chem, 2018)

Tests used:
Mus musculus [1] = test: Acute toxicity in BALB/c mouse assessed as behavioral changes at 300 mg/kg, po administered as single dose measured every day for 14 days; type: organism-based; conditions: in vivo, 336 h
Summary of the method: (§1)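 Female BALB/c mice, 6-8 weeks old, 20-23 g, in groups of three. Single oral dose of 300 or 500 mg/kg; vehicle DMSO 100% given to controls. Mice watched for signs of toxicity for 4 h after dosing. Physical appearance, injury, pain and illness recorded daily for 14 days. Euthanasia in a CO2 chamber on day 14 or earlier if suffering.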

[2] = Genotoxicity in Salmonella typhimurium TA1535 harboring pSK1002 assessed as bacterial survival at 0.001 to 0.063 mg/ml after 4 hrs in absence of Sprague-Dawley rat liver S9 fraction by SOS/umu assay relative to control; type: toxicity, organism-based; conditions: salmonella enterica subsp. enterica serovar typhimurium; read-out: Survival
Summary of the method: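 Log-phase S. typhimurium TA1535/pSK1002 (OD600 0.15–0.4) exposed for 4 h at 37°C with shaking, with 10% rat S9 mix or PBS. Eleven twofold dilutions tested from 1 mg/mL final; DMSO as solvent control. A600 read. Survival expressed as % of negative-control A600.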

Plasmodium falciparum [3] = test: Antiplasmodial activity against GFP-harboring Plasmodium falciparum sporozoites infected in human primary hepatocytes assessed as reduction in parasite growth treated every 24 hrs by DAPI staining-based fluorescence microscopic analysis; type: functional, organism-based
Summary of the method: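 Collagen-coated wells seeded with HepG2 (P. berghei), HepG2-CD81 (P. yoelii) or primary human hepatocytes (P. falciparum). Sporozoites added: 5×10^3 to 1×10^4 per well to the cell lines, 2.5×10^4 per well to hepatocytes. Compounds given at infection: top 10 µg/mL plus seven serial dilutions, renewed at 3 h and then every 24 h. Cultures grown 40 h (cell lines) or 8 days (hepatocytes) at 37°C. Methanol-fixed, HSP70 immunolabelled, DAPI counterstained. IC50 from logistic regression; triplicate.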

Mus musculus [4] = test: Acute toxicity in BALB/c mouse assessed as necrosis of kidney at 500 mg/kg, po administered as single dose measured at day 14 by haematoxylin and eosin staining based microscopic analysis; type: organism-based; conditions: in vivo
Summary of the method: (§2)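 Female BALB/c mice, groups of three, single oral dose; vehicle DMSO 100% for controls. Mice euthanised with CO2 on day 14, or earlier if suffering. Gross necropsy performed. Spleen, liver and kidney fixed in formaldehyde 37%, stained with haematoxylin and eosin and examined by light microscopy.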

Mus musculus [5] = test: Acute toxicity in BALB/c mouse assessed as appearance of normal coloured mucosa at 300 to 500 mg/kg, po administered as single dose measured every day for 14 days; type: organism-based; conditions: in vivo, 336 h; summary of the method: as §1
Mus musculus [6] = test: Acute toxicity in BALB/c mouse assessed as effect on creatinine level at 300 to 500 mg/kg, po administered as single dose measured at day 14; type: organism-based; conditions: in vivo
Plasmodium yoelii [7] = test: Antiplasmodial activity against Plasmodium yoelii 17XNL sporozoites infected in BALB/c mouse assessed as decrease in parasitaemia in blood at 100 mg/kg, po measured at day 4 by […] relative to control; type: functional; design: scale not given: the % may be the effect or the level left
Summary of the method: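 BALB/c mice (6-8 weeks, 20-23 g), n=4 per hybrid group and n=5 per control. Dosed orally at 100 mg/kg (100 µL) on days -1, 0, +1 and +2. Vehicle was DMSO 100%; primaquine diphosphate given at 30 mg/kg daily. On day 0, 5 x 10^3 cryopreserved P. yoelii 17XNL sporozoites injected i.v. Parasitaemia read by Giemsa smear and SYBR Green flow cytometry. Groups compared by Kruskal-Wallis test.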

Mus musculus [8] = test: Acute toxicity in BALB/c mouse assessed as necrosis of liver at 500 mg/kg, po administered as single dose measured at day 14 by haematoxylin and eosin staining based microscopic analysis; type: organism-based; conditions: in vivo; summary of the method: as §2
[9] = Genotoxicity in Salmonella typhimurium TA1535 harboring pSK1002 assessed as umu gene induction at 0.001 to 0.063 mg/ml after 4 hrs in absence of Sprague-Dawley rat liver S9 fraction by beta-galactosidase reporter gene assay relative to control; type: toxicity, organism-based; conditions: salmonella enterica subsp. enterica serovar typhimurium; read-out: FC
Summary of the method: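 SOS/umu test, 4 h at 37°C, with S9 mix or PBS. Positive controls 4-NQO (2.5 µg/mL final, no S9) and 2-AA (0.0125 mg/mL final, with S9). Aliquots incubated with ONPG 0.9 mg/mL in B-buffer for 30 min at 28°C, then stopped with 1 M Na2CO3. Activity calculated as A420/A600. Induction factor is the ratio to the DMSO control; genotoxic if ≥2 at ≥80% survival.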

Plasmodium yoelii [10] = test: Potency index, ratio of primaquine IC50 to compound IC50 for GFP-expressing Plasmodium yoelii sporozoites infected in human HepG2 cells expressing CD81; type: functional
[11] = Selectivity index, ratio of CC50 for human HepG2 cells expressing CD81 to IC50 for GFP-expressing Plasmodium yoelii sporozoites; type: toxicity; conditions: read-out: Ratio CC50/IC50
Summary of the method: (§3)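 Selectivity index = CC50 (matching cell) / IC50 (matching parasite). Cell–parasite pairs: HepG2-CD81 with P. yoelii, HepG2 with P. berghei, human hepatocytes with P. falciparum.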

Mus musculus [12] = test: Acute toxicity in BALB/c mouse assessed as effect on body weight at 300 mg/kg, po administered as single dose measured every day for 14 days; type: organism-based; conditions: in vivo, 336 h; summary of the method: as §1
Mus musculus [13] = test: Acute toxicity in BALB/c mouse assessed as effect on feeding habbit at 300 mg/kg, po administered as single dose measured every day for 14 days; type: organism-based; conditions: in vivo, 336 h; summary of the method: as §1
[14] = Selectivity index, ratio of CC50 for human primary hepatocytes to IC50 for GFP-expressing Plasmodium falciparum sporozoites; type: toxicity; conditions: read-out: Ratio CC50/IC50; summary of the method: as §3
Plasmodium falciparum [15] = test: Antiplasmodial activity against chloroquine-sensitive Plasmodium falciparum 3D7 infected in human red blood cells assessed as reduction in parasite growth after 48 hrs by Hoechst 33342 staining based flow cytometric analysis; type: functional, organism-based; conditions: 3D7, 48 h
Summary of the method: (§4)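 Ring-stage cultures (>80% rings) at 1% parasitaemia in A+ human erythrocytes, 2% haematocrit. Medium RPMI 1640 with 10% A+ serum, 37°C, 5% CO2/5% O2. Compounds in DMSO at 1.56–100 µg/mL final, DMSO ≤1%. After 48 h, cells stained with Hoechst 33342 and 1×10^4 counted by flow cytometry. IC50 from logistic dose-response regression; three independent experiments in triplicate.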

[16] = Cytotoxicity against human HepG2 cells expressing CD81 assessed as reduction in cell viability after 48 hrs by MTT assay; type: cell-based
Summary of the method: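 Cells seeded at 2 × 10^5 per well and allowed 24 h at 37°C, 5% CO2 to form a monolayer. Dilutions added in triplicate and incubated 48 h. MTT (2 mg/mL) then added for 4 h, followed by DMSO for 20 min at room temperature. Absorbance read at 550 nm; DMSO diluent and untreated cells served as negative controls. CC50 derived from the curve.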

Plasmodium falciparum [17] = test: Antiplasmodial activity against the multidrug-resistant Plasmodium falciparum […] infected in human red blood cells assessed as reduction in parasite growth after 48 hrs by Hoechst 33342 staining based flow cytometric analysis; type: functional, organism-based; summary of the method: as §4

SMILES: COc1cc(NC(C)CCCNC(=O)c2c(C)[n+]([O-])c3ccccc3[n+]2[O-])c2ncccc2c1 (configuration not stated)
- Activity (Mus musculus [1]): Non-Toxic
- viability at 4 h [2]: > 80%
- IC50 (Plasmodium falciparum [3]): 5.38 µM
- Activity (Mus musculus [4]): Non-Toxic
- Activity (Mus musculus [5]): Non-Toxic
- Activity (Mus musculus [6]): Non-Toxic
- Activity (Plasmodium yoelii [7]): 95.97%
- Activity (Mus musculus [8]): Non-Toxic
- fold induction at 4 h [9]: < 2
- Ratio IC50 (Plasmodium yoelii [10]): 1.5
- selectivity ratio [11]: 153
- Activity (Mus musculus [12]): Non-Toxic
- Activity (Mus musculus [13]): Non-Toxic
- selectivity ratio [14]: 39.5
- IC50 (Plasmodium falciparum [15]): 67.2 µM
- CC50 at 48 h [16]: > 213 µM
- IC50 (Plasmodium falciparum [17]): 68.2 µM
